Compounds with a hit are over-represented: about 1.8% of the library has one in this group of screens.
NPY-Y2 antag: antagonists of human neuropeptide Y receptor Y2 | P49146 | NPY-Y2 expressing cells, antagonist mode | inhibition, % at 2.7 µM | 0.99% of 140,000 active; in the data active = inhibition above about 17%;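 note: 0% = vehicle with agonist challenge and 100% = reference antagonist with challenge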
NPY Y1 blocker: antagonists of human neuropeptide Y receptor Y1; P25929; HEK293-CNG Y1 cells, membrane potential fluorescence; NPY at EC95, then isoproterenol; inhibition, % at 3.6 µM; 1% of 200,000 active; AID 1040;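 active = inhibition above the campaign mean inhibition of all tested compounds plus 3 SD, cut at about 20% in these data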;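 note: 0% = DMSO wells given NPY plus isoproterenol and 100% = isoproterenol alone without NPY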
Target sequence (P25929 whole entry, looked up): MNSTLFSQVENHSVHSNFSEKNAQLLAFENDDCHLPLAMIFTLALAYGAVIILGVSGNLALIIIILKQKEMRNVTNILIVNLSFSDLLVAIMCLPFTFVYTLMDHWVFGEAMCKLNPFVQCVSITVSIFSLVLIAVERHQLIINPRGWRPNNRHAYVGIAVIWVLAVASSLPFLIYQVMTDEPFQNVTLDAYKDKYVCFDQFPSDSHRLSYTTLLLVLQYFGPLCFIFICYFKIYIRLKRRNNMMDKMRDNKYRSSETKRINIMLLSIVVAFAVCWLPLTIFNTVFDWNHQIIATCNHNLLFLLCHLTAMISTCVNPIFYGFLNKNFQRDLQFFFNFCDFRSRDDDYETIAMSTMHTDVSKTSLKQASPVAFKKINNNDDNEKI
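Material: HEK293 Y1/CNG channel cell line; also added: NPY (25 nM), isoproterenol (1 µM), Ro 20-1724 (25 µM); doses: one concentration, 3.6 µM, in 0.4% DMSO; schedule: compound incubation 1 h at room temperature, readout 45 min post-stimulation; technique: membrane potential fluorescence; measure: fluorescence ratio normalized to % inhibition between controls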
NPY2 pot ag: potentiators or agonists of human neuropeptide Y receptor Y2; P49146; activation, % at 3.6 µM; AID 1359; cells expressing NPY-Y2, potentiator/agonist read-out; 0.45% of 220,000 active; in the data active = activation above about 27%;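 note: cells stimulated with NPY near EC25 plus isoproterenol at EC100; 0% = vehicle plus submaximal agonist and 100% = vehicle plus saturating agonist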
NPY1 pot ag: potentiators or agonists of human neuropeptide Y receptor Y1 | 0.37% of 220,000 active | P25929 | NPY-Y1 expressing cells, potentiator/agonist activation | AID 1304 | activation, % at 3.6 µM; in the data active = activation above about 33%, passing the limit was not always enough;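 note: cells stimulated with NPY at EC10 then isoproterenol at EC100; 0% = low agonist plus stimulus and 100% = saturating agonist plus stimulus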
Starred values were filed as active, the others as inactive; x = no result given.

SMILES	NPY-Y2 antag	NPY Y1 blocker	NPY2 pot ag	NPY1 pot ag
Cc1ccc(C)n1-c1ccc(C(=O)NCC2CCCO2)cc1 (stereo not given)	0.7	-8.0	4.0	13.4
Cc1nc(-c2ccccc2)sc1C(=O)CSc1ccccc1	24.2*	21.2*	-8.6	-31.5
COc1ccc(CNc2nc3ccccc3n2CCN2CCCCC2)c(OC)c1	25.8*	28.8*	-6.9	-29.4
COc1cc(OC)cc(C(=O)NCC(=O)OCC(=O)C(C)(C)C)c1	3.4	3.0	3.5	1.7
Cn1nc(C(F)(F)F)c(-c2cccc(C(F)(F)F)c2)c1NC(=O)Nc1ccc(F)cc1	x	x	102.2*	110.5*
CC1(C)C([N+](=O)[O-])C(c2ccc(O)cc2)NC(c2ccc(O)cc2)C1[N+](=O)[O-] (stereo not given)	0.7	3.8	35.0*	40.1*
CC(C)(C)CC(C)(C)NCC(O)COc1c(F)cc(Br)cc1F (stereo not given)	5.2	6.8	6.1	-21.3
CC(C)Cn1cnc2c(c(-c3ccccc3)c(-c3ccccc3)n2Cc2ccco2)c1=N	76.2*	40.2*	3.0	3.6
N#C/C(=C(/O)c1ccco1)c1nc2ccccc2s1	-1.7	-7.8	18.8	19.5
CC12CC3CC(C)(C1)CC(CN)(C3)C2	16.4	16.9	33.8*	37.0*
O=C(N/N=C/c1ccc(-c2ccc(Br)cc2)o1)c1ccc2c(c1)OCO2	x	20.8*	-0.1	-7.6
O=C(Nc1ccc(C(=O)O)cc1)/C(=C\c1ccc([N+](=O)[O-])cc1)NC(=O)c1ccc(Br)cc1	x	4.8	-20.1	-19.1
CCCCN(CCCC)CP(=O)(c1ccccc1)c1ccccc1	26.3*	27.5*	-8.0	9.4
CCOC(=O)COc1ccc2c3c(c(=O)oc2c1C)CCC3	4.3	4.4	-0.1	-31.6
COc1cc2c(cc1OC)C(=S)NC(C)(C)C2	7.7	-2.6	46.1*	103.3*
CCOc1ccccc1N1CCN(C2=C(NS(=O)(=O)c3cccs3)C(=O)c3ccccc3C2=O)CC1	-11.8	-14.2	42.8*	50.3*
O=c1c2c3c(sc2nc2n1CCCCC2)CCCCC3	-0.5	-3.5	4.5	5.0
COc1cccc(Nc2nc3ccccc3nc2NS(=O)(=O)c2cccs2)c1	-1.6	-5.7	42.8*	78.0*
O=C(N/N=C/c1ccc[nH]1)c1ccc2c(c1)OCO2	x	-2.8	-7.6	-17.5
O=C(CSc1nnc(Cc2cccs2)n1Cc1ccco1)Nc1ccc(Cl)cc1Cl	23.2*	30.9*	-6.2	-19.7
Cc1c(Cl)cccc1NC(=S)N(CCN(C)C)C(C)c1ccco1 (stereo not given)	x	x	3.5	9.2
COC(=O)N(NC(=O)C(O)(c1ccccc1)c1ccccc1)c1ccc(C)cc1	20.9*	30.9*	-17.0	-0.9
Cc1ccc(C#CC[N+]2(CC#Cc3ccc(C)cc3)CCCCC2)cc1	19.8*	27.5*	-3.7	-31.0
Cc1ccc(CONC(=O)/N=C/N(C)C)cc1	5.0	-0.1	-11.3	-3.0
N#Cc1c(NC(=O)c2ccc(Cn3cc(Br)cn3)o2)sc2c1CCCCC2	0.8	-7.0	-7.6	10.1
SMILES	NPY-Y2 antag	NPY Y1 blocker	NPY2 pot ag	NPY1 pot ag
O=C(COC(=O)Cc1ccc(Cl)cc1)Nc1ccccc1-c1ccccc1	5.5	4.6	-13.7	-24.1
CC(=O)OCC1(C)CN(c2ccccc2)N(C(=O)c2ccc(F)cc2)C1=O (stereo not given)	x	3.8	-5.0	4.8
COc1ccc(-c2nnc(SC(C)C(=O)NCc3ccc4c(c3)OCO4)n2Cc2ccco2)cc1 (stereo not given)	51.0*	37.5*	-14.5	-2.8
CCS(=O)(=O)c1ccc(O)c(NC(=O)Nc2ccccc2OC)c1	x	x	-0.5	7.0
Cc1cc(C)c(S(=O)(=O)N2CCCOC2CNC(=O)C(=O)NCc2cccs2)c(C)c1 (stereo not given)	0.3	3.6	4.8	3.8
NS(=O)(=O)c1ccc(CCNC(=O)COC(=O)CC(c2ccccc2)c2ccccc2)cc1	x	-3.4	-7.3	-4.2
Cc1ccc(Cn2ccc(NC(=O)c3c(-c4ccccc4Cl)noc3C)n2)cc1	-1.0	-1.5	-7.5	7.5
COc1ccc(-c2cn(-c3ccc(OC)cc3)c3[n+]2-c2ccccc2CC3)cc1	4.9	8.0	15.6	-24.6
COc1ccc(-c2[nH]c3ccccc3c2SCCNC(=O)c2ccccc2)cc1	3.5	0.1	12.8	4.2
O=C(NC(=O)c1ccccc1O)c1ccc2c(c1)CCO2	x	x	-2.4	-0.8
CC(=O)NCCc1c[nH]c2ccc(OCC(O)CNC(C)(C)C)cc12 (stereo not given)	x	x	57.3*	81.4*
Cc1cc(/C=N/NC(=O)Cn2c3ccccc3c(=O)c3ccccc32)c(C)n1-c1ccccc1	3.2	-12.9	50.3*	49.7*
Cc1nn(Cc2ccccc2)c(Cl)c1C(=O)OC(C)C#N (stereo not given)	x	-0.4	-3.0	-10.8
O=C(Cn1nc(-c2ccccc2)ccc1=O)Nc1ccc(N2CCN(C(=O)c3ccccc3)CC2)cc1	-6.8	-12.2	33.0*	32.3
CC(=O)N1CN(C2CCCC2)Cc2c1sc1c2CCCC1	17.9*	23.5*	-4.2	-18.3
COc1ccc(C)cc1-n1nnnc1SCc1cc(=O)n2cc(C)ccc2n1	3.5	-7.5	16.1	11.8
N#CCSc1nc2ccccc2c(=O)n1C1CCCCC1	x	21.1*	-2.8	1.1
CCOC(=O)C1=NN(c2ccccc2)C2(S1)SC(C(C)=O)=C(C)N2c1ccccc1 (stereo not given)	6.3	0.8	-1.8	-0.1
Cc1ccc(C(c2c(C)n(C)n(-c3ccccc3)c2=O)c2c(C)n(C)n(-c3ccccc3)c2=O)s1	x	4.3	3.4	12.4
O=C(Nc1cccc(S(=O)(=O)N2CCCC2)c1)c1ccc2ccccc2n1	x	12.3	-15.6	-3.6
COc1cc2c(cc1NC(=O)CSc1nc3ccc(C)cc3[nH]1)oc1ccccc12	1.7	-5.4	3.4	-11.7
CCOC(=O)N(NC(=O)C(O)(C(C)C)C(C)C)c1ccccc1	x	4.7	4.1	-17.4
CCCCN(C)CCCNC(=O)c1cn(CC)c2ccc(S(=O)(=O)N3CCc4ccccc4C3)cc2c1=O	x	20.1	-22.2	-29.7
COc1cccc(CNc2nc3ccccc3n2CCN2CCCCC2)c1OC	25.1*	41.6*	-0.2	-16.7
O=S(=O)(Nc1ncnc2sc3c(c12)CCC3)c1ccc(Cl)s1	-0.5	-13.5	46.1*	51.9*
SMILES	NPY-Y2 antag	NPY Y1 blocker	NPY2 pot ag	NPY1 pot ag
COc1ccccc1CNC(=O)C1CCN(Cc2nc(-c3cccc(Cl)c3)oc2C)CC1	2.5	7.1	5.0	-6.0
CCS(=O)(=O)Nc1ccc(C2=NN(C(=O)c3ccco3)C(c3cccc(F)c3)C2)cc1 (stereo not given)	x	-6.5	34.7*	34.8
COC(=O)C1=CN(C2CC2)C=C(C(=O)OC)C1c1ccc(C(F)(F)F)cc1	x	20.7*	-0.6	-4.9
CC(Sc1nnc2ccccn12)C(=O)NCc1ccc2c(c1)OCO2 (stereo not given)	x	-3.7	-1.1	2.4
CCOc1ccc2c(c1)-c1c(ssc1=S)C(C)(C)N2C(=O)CSC1=NCCS1	-5.3	-9.2	40.4*	49.4*
O=C1CSC(c2ccc3c(c2)OCO3)N1c1ccc(Oc2ccccc2)cc1 (stereo not given)	9.2	7.4	-9.8	-18.2
S=C(NCCc1ccccc1)N/N=C/c1c(Cl)cccc1Cl	22.6*	22.3*	-16.9	-41.1
COc1ccc(C(=O)NC(CC(=O)O)c2cc([N+](=O)[O-])ccc2Cl)c(SC)c1 (stereo not given)	x	7.7	-4.3	5.6

Source: PubChem (The Scripps Research Institute Molecular Screening Center)
